The source of these data is ChEMBL document CHEMBL1140143, “Combining ligand-based pharmacophore modeling, quantitative structure-activity relationship analysis and in silico screening for the discovery of new potent hormone sensitive lipase inhibitors” (J Med Chem, 2008).

One assay concerns the target T1, Hormone-sensitive lipase (Rattus norvegicus) (UniProt P15304).
T1 sequence (whole entry): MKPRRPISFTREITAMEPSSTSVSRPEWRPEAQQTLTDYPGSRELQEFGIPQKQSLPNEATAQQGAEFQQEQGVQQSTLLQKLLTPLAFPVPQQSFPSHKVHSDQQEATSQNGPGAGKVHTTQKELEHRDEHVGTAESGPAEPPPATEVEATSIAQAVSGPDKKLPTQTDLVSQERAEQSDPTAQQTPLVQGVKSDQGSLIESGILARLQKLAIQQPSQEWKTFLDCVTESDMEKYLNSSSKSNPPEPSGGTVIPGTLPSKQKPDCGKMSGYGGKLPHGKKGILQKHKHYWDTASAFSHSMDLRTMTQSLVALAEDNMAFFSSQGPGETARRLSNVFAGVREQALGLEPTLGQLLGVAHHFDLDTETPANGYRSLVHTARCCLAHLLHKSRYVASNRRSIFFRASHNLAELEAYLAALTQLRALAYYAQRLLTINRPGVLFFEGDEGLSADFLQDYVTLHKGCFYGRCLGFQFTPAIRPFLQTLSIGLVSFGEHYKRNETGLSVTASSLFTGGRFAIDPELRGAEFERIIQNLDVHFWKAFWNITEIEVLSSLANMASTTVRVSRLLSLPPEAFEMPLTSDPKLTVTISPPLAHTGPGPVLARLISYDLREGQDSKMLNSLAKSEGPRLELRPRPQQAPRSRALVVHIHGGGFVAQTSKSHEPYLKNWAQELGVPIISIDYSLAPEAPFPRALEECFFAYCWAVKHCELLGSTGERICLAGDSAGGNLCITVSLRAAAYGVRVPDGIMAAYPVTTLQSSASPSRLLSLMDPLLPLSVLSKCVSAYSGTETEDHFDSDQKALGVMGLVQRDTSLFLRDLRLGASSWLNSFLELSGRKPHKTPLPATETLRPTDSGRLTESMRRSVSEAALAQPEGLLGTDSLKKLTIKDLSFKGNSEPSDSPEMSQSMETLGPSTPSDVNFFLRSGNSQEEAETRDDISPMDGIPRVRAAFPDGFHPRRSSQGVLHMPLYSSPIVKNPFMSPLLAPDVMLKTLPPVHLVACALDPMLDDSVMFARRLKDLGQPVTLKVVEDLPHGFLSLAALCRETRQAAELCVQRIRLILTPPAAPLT
Briefly: Inhibition of HSL in Wistar rat isolated fat cells at 1 uM by spectrophotometric assay. The method, boiled down: (§1)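 HSL extract from male Wistar rat epididymal fat cells (collagenase-isolated, homogenized in Tris-HCl pH 7.0/sucrose, ether-extracted supernatant). Enzyme preincubated with compound 30 min at 37 °C, then p-nitrophenyl butyrate added at 10 µM in phosphate buffer pH 7.25 with dithioerythritol; DMSO ≤1.0%. A400 read at 1, 3, 6 min at 37 °C; residual activity versus no-compound control; mean of ≥3 measurements.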
In general, inhibition refers to the percentage by which the read-out fell short of the control. A high value points to a strong effect. Compound `O=C(O)/C(=N\OCc1ccccc1)c1ccccc1` came in with an inhibition of 21%.

As to `CC(C)[C@H](C(=O)O[C@H](C#N)c1cccc(Oc2ccccc2)c1)c1ccc(Cl)cc1`, the inhibition was 33%.

The compound `O=C(COC(=O)c1ccccc1)c1ccccc1` showed an inhibition of 9%.

The compound `O=c1c(O)c(-c2ccccc2)oc2ccccc12` registered an inhibition of 23%.

`CCOC(=O)c1nc2ccccc2nc1NCc1ccc(OC)cc1` gave an inhibition of 27%.

Regarding `CC(C)C(C(=O)OC(C#N)c1cccc(Oc2ccccc2)c1)c1ccc(Cl)cc1` (stereo not given), the inhibition was 37%.

In turn, `O=C(/C=C/c1ccccc1)OCCc1ccccc1` yielded an inhibition of 12%.

`COc1cccc(CSC(C(=O)O)c2ccccc2)c1` (stereo not given) came in with an inhibition of 67%.

Compound `Cc1ccc(S(=O)(=O)Nc2cccc3cc(Cl)ccc23)cc1` registered an inhibition of 15%.

Consider `COC(=O)c1cc(Oc2ccc(Cl)cc2Cl)ccc1[N+](=O)[O-]` [BIFENOX], for which the inhibition stood at 60%.

Regarding `CCCCOc1ccc(Oc2ccc(C(F)(F)F)cc2[N+](=O)[O-])cc1`, the inhibition was 64%.

Regarding `CCOc1ccc([Si](C)(C)CCCc2ccc(F)c(Oc3ccccc3)c2)cc1`, the inhibition turned out to be 6%.

The compound `CC(=O)Oc1cc(OCCCc2ccc(F)cc2)cc2c1-c1ccccc1CC2` registered an inhibition of 24%.

Consider `CC1(C)C(C(=O)OC(C#N)c2cccc(Oc3ccccc3)c2)C1(C)C` (stereo not given), for which the inhibition is 35%.

`Cc1ccc(-c2nc(SCc3ccccc3)nc(O)c2CCO)cc1` returned an inhibition of 45%.

The next assay addresses T2, Hormone-sensitive lipase (Rattus norvegicus, UniProt P15304).
T2 sequence (P15304 whole entry): T1 sequence (whole entry)
Put plainly: Inhibition of HSL in Wistar rat isolated fat cells by spectrophotometric assay.
For orientation: IC50 means the midpoint of a concentration-inhibition curve. `COC(=O)c1nnn(CCc2c[nH]c3ccccc23)c1C(=O)OC` yielded an IC50 of 5 µM.

In turn, `CCSCc1ccccc1OC(=O)NC` [ETHIOFENCARB] showed an IC50 of 0.37 µM.

Regarding `O=C(OCc1ccccc1)c1ccccc1` [BENZYL BENZOATE], the IC50 was determined as 1.1 µM.

On to `COc1cccc(CSC(C(=O)O)c2ccccc2)c1` (stereo not given), for which half-maximal inhibition (IC50) was put at 0.51 µM. This IC50 lies about 2.2-fold lower than the previous one.

On to `COC(=O)c1cc(Oc2ccc(Cl)cc2Cl)ccc1[N+](=O)[O-]` [BIFENOX], for which the IC50 is 0.43 µM.

Compound `CCCCOc1ccc(Oc2ccc(C(F)(F)F)cc2[N+](=O)[O-])cc1` gave an IC50 of 0.21 µM.

For the compound `CCN(CC)C(=O)n1oc(=O)c(C(C)C)c1C`, inhibition was half-maximal at 1.4 µM (IC50).

For the compound `Cc1c(C(C)(C)C)c(=O)on1C(=O)N1CCCCC1`, 0.014 µM corresponded to half-maximal inhibition (IC50).

With `COc1ccc(C(=O)c2ccccc2)c(O)c1` [OXYBENZONE], half-maximal inhibition (IC50) required 3.25 µM.

The compound `Cc1c(S(=O)(=O)c2ccc(Cl)cc2)c(=O)on1C(=O)N1CCCCC1` returned a concentration for half-maximal inhibition (IC50) of 0.035 µM.

For the compound `CCOc1nn(-c2cccc(OCc3ccccc3)c2)c(=O)o1`, it took 0.0194 µM to reach half-maximal inhibition (IC50). Compared with the last compound, the IC50 is about 1.8-fold lower.

`Cc1c(C(C)C)c(=O)on1C(=O)N(C)c1ccc(Cl)cc1`: the IC50 was 0.017 µM.

In turn, `Cc1c(C(C)C)c(=O)on1C(=O)N1CCN(Cc2ccccc2)CC1` gave an IC50 of 0.065 µM.

As to `Cc1c(C(C)C)c(=O)on1C(=O)Nc1ccccc1`, the IC50 was over 1 µM.

Turning to `CCCCc1c(C)n(C(=O)N2CCCCC2)oc1=O`, inhibition was half-maximal at 0.007 µM (IC50). This counts as single-digit nanomolar.

With `Cc1c(C)n(C(=O)N2CCCCC2)oc1=O`, the IC50 is 0.013 µM. This IC50 lies about 1.9-fold higher than the previous one.

`CSc1nc(-c2ccc(C(F)(F)F)cc2)nn1C(=O)N(C)C` had an IC50 of 0.00176 µM.

Regarding `COCCc1c(C)n(C(=O)N2CCCCC2)oc1=O`, half-maximal inhibition (IC50) required 0.01 µM. Compared with the last compound, the IC50 is about 5.7-fold higher.

Consider `CCCCc1c(C)n(C(=O)N2CCC(C)CC2)oc1=O`, for which the IC50 came to 0.001 µM.

With `Cc1c(C(C)C)c(=O)on1C(=O)N1CCCc2ccccc21`, 0.06 µM corresponded to half-maximal inhibition (IC50).

With `COc1nn(-c2ccc(NC(=O)c3ccc(C(C)(C)C)cc3)cc2)c(=O)o1`, the IC50 stood at 0.00041 µM.

For `CCN(CC)C(=O)C1CCCN(C(=O)n2oc(=O)c(C(C)C)c2C)C1` (stereo not given), the IC50 was over 1 µM.

As to `Cc1c(C(C)C)c(=O)on1C(=O)N(C)Cc1cccc(F)c1`, the IC50 amounted to 0.005 µM.

In turn, `Cc1c(C(C)C)c(=O)on1C(=O)N1CCCCC1` yielded an IC50 of 0.002 µM.

For the compound `Cc1c(C(C)C)c(=O)on1C(=O)N1CC(C)CC(C)C1` (stereo not given), the midpoint of inhibition, the IC50, lay at 0.326 µM.

In the case of `CCCSc1nc(-c2ccc(Cl)cc2)nn1C(=O)N(C)C`, the IC50 came to 0.00106 µM. This IC50 lies about 310-fold lower than the previous one.

For `CCSc1nc(-c2ccc(Cl)cc2)nn1C(=O)N(C)C`, the IC50 came out at 0.00371 µM.

Turning to `Cc1c(C(C)C)c(=O)on1C(=O)N1CCCC(C)(C)C1`, half-maximal inhibition (IC50) required 0.007 µM.

In the case of `CSc1nc(-c2ccc(OC(F)(F)F)cc2)nn1C(=O)N(C)C`, the IC50 worked out at 0.00176 µM.

In turn, `CN(C(=O)n1nc(-c2ccc(Cl)cc2)nc1SCC(F)(F)F)c1ccccc1` gave an IC50 of 0.003 µM.

For the compound `Cc1c(C(C)C)c(=O)on1C(=O)N1CCC(C(=O)N(C)C)CC1`, the IC50 is over 1 µM.

For the compound `Cc1c(C(C)C)c(=O)on1C(=O)N1CCCCCCC1`, the midpoint of inhibition, the IC50, lay at 0.9 µM.

Compound `CCc1c(C)n(C(=O)N2CCCCC2)oc1=O` registered an IC50 of 0.018 µM.

The target of another assay is T1, Hormone-sensitive lipase (Rattus norvegicus). Put plainly: Inhibition of HSL in Wistar rat isolated fat cells at 10 uM by spectrophotometric assay. The method, boiled down: as §1
In turn, `COC(=O)c1nnn(CCc2c[nH]c3ccccc23)c1C(=O)OC` had an inhibition of 52%.

In turn, `CC(C)=NNc1ccnc(SCc2ccccc2)n1` displayed an inhibition of 2%.

The compound `CCSCc1ccccc1OC(=O)NC` [ETHIOFENCARB] gave an inhibition of 52%.

Regarding `O=C(/C(=N/c1ccccc1)NO)c1ccccc1`, the inhibition was found to be 23%.

With `CCOC(=O)c1c(C)c2c(n1C)CC/C(=C\N1CCCCC1)C2=O`, the inhibition turned out to be 10%.

Compound `COc1cc(CNC(=O)CCCC/C=C/C(C)C)ccc1O` returned an inhibition of 33%.

As for `O=C(OCc1ccccc1)c1ccccc1` [BENZYL BENZOATE], the inhibition came to 66%.

The compound `COC(=O)Cc1nc2ccc(OC)cc2nc1O` registered an inhibition of 15%.

For `COC1=CC(=O)OC(c2ccco2)C1` (stereo not given), the inhibition is 12%.

Regarding `O=C(NC(Cc1ccccc1)C(=O)O)C(=O)c1c[nH]c2ccc(Cl)cc12` (stereo not given), the inhibition is 26%.

For `O=S(=O)(Oc1ccc(Cl)cc1)c1ccc(Cl)cc1`, the inhibition was 26%.

The compound `COc1ccc(Cc2ccc3nc(O)cc(C)c3c2)cc1S(=O)(=O)O` showed an inhibition of 24%.

For `O=C(CC(=O)c1ccccc1)c1ccccc1`, the inhibition amounted to 28%.

As for `COC1=CC(=O)OC(C)(c2ccccc2)C1` (stereo not given), the inhibition was determined as 24%.

For the compound `COc1ccc(Br)c(C(=O)O)c1OS(=O)(=O)c1ccc(C)cc1`, the inhibition came to 30%.

The compound `COC(=O)c1ccc(C)c(NS(=O)(=O)c2ccc3c(c2)c(=O)sn3C)c1` returned an inhibition of 24%.

The compound `COC(=O)C1Oc2ccc(Cl)cc2C1=O` (stereo not given) gave an inhibition of 3%.

As for `COc1ccc(C(=O)c2ccccc2)c(O)c1` [OXYBENZONE], the inhibition worked out at 44%.

Turning to `Cc1ncc(COCc2ccccc2)c(CO)c1OCc1ccccc1`, the inhibition was 31%.

As to `COc1ccc(C(O)c2cc3ccccc3n2S(=O)(=O)c2ccccc2)cc1` (stereo not given), the inhibition came out at 29%.

As to `CCC(CCC#N)C(=O)c1ccc(C)o1` (stereo not given), the inhibition was 14%.

Compound `COc1ccc2cc([C@H](C)C(=O)O)ccc2c1` came in with an inhibition of 64%.
